Reference: article PMC3032979 (Structure (London, England : 1993), 2011)
Like-named read-outs stand apart in the source and are kept apart here.

Experiments:
[1] = target: T1, CAR:RXR (Mus musculus, UniProt O35627); test: ITC, SRC1 box 2 peptide binding to wild-type CAR:RXR LBDs; design: species or system murine (mCAR LBD), human (RXR LBD); details: for affinity of ligand-bound CAR:RXR for SRC1 coactivator (in words): saturating meclizine versus TCPOBOP
[2] = tested on: CAR LBD within CAR:RXR; test: differential amide HDX MS, CAR portion of CAR:RXR; design: species or system murine; details: for HDX kinetics versus unliganded CAR:RXR (in words): 4°C, pH 8, 10–3600 seconds
[3] = tested on: RXR LBD within CAR:RXR; test: differential amide HDX MS, RXR portion of CAR:RXR; design: species or system human; details: 4°C, pH 8, 10–3600 seconds
[4] = tested on: mCAR; details: LXRE response element, HepG2 cells; ref Huang et al., 2004; cited from earlier work
[5] = tested on: human CAR isoform; details: ref Huang et al., 2004; cited from earlier work
[6] = tested on: murine CAR; details: cited from earlier work
[7] = target: (L343A)CAR:RXR (Mus musculus, UniProt O35627, L343A); test: ITC, SRC1 peptide binding to; design: species or system murine (mCAR LBD), human (RXR LBD); details: for ΔG / −TΔS / n (one-site binding model) / ΔH: SRC1 peptide binding, 25°C; for ΔG / −TΔS: pH 7.2; for n (one-site binding model) / ΔH: pH 7.2, average of at least three experiments ± SD
Sequence of (L343A)CAR:RXR (O35627 117-358 L343A, other chains not shown): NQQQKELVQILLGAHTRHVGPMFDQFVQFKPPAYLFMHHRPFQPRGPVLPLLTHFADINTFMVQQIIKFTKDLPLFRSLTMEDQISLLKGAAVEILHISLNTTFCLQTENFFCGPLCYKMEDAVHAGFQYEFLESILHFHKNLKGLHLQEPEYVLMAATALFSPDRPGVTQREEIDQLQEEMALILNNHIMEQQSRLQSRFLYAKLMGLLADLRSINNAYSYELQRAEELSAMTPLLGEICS

[8] = target: T2, (L343F)CAR:RXR (Mus musculus, UniProt O35627, L343F); test: ITC, SRC1 peptide binding to; design: species or system murine (mCAR LBD), human (RXR LBD); details: for ΔG / −TΔS / n (one-site binding model) / ΔH: SRC1 peptide binding, 25°C; for ΔG / −TΔS: pH 7.2; for n (one-site binding model) / ΔH: pH 7.2, average of at least three experiments ± SD
T2 sequence (O35627 117-358 L343F): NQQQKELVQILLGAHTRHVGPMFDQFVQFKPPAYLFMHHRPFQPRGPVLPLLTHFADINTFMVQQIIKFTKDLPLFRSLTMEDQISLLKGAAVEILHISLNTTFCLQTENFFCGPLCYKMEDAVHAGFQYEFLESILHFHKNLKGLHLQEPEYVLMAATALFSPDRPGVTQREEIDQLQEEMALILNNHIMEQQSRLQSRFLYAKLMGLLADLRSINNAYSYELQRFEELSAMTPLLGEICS
T2 sequence (P19793 225-462 partner limits assumed): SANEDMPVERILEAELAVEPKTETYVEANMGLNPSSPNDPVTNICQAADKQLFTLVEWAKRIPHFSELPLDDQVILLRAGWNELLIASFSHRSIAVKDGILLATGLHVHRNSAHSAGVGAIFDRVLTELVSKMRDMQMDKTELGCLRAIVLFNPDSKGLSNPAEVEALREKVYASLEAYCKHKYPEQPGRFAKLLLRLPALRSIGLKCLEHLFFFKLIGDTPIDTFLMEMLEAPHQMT

[9] = tested on: CAR:(W282F)RXR; test: steady-state tryptophan fluorescence quenching, CAR:; type: binding, murine (mCAR LBD), human (RXR LBD); details: 1.0 μM protein (Figure S2); excitation 295 nm; pH 8.0
[10] = tested on: CAR:(W305F)RXR; test: steady-state tryptophan fluorescence quenching, CAR:; type: binding, murine (mCAR LBD), human (RXR LBD); details: 1.0 μM protein (Figure S2); excitation 295 nm; pH 8.0
Method in brief: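 Human RXR LBD (residues 225–462) carrying W305F, co-expressed with CAR LBD in E. coli BL21(DE3) Gold (0.5 mM IPTG, 20 h, 20°C). Heterodimer purified by Ni-NTA, then size exclusion in 20 mM Tris-HCl pH 8.0, 250 mM NaCl, 2.5 mM EDTA, 5.0 mM DTT. Steady-state emission scanned 305–400 nm and compared with wild-type and W282F heterodimers at 340 nm.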

[11] = target: T1, CAR:RXR; test: effect of CAR ligands on 9-cis-retinoic acid; type: binding, murine (mCAR LBD), human (RXR LBD); details: fluorescence quenching at 340 nm upon titrating 9c into CAR:RXR
[12] = residues 327–358 (H10, H11, H12)
[13] = SRC1 peptide binding in the presence of meclizine (ten-fold excess), 25°C, pH 7.2
[14] = SRC1 peptide binding in the presence of meclizine (ten-fold excess), 25°C, pH 7.2, average of at least three experiments ± SD

T1 sequence (O35627 117-358, other chains not shown): as the sequence (O35627 117-358 L343A, other chains not shown) above, with A227L counted along it

## Cc1cccc(CN2CCN(C(c3ccccc3)c3ccc(Cl)cc3)CC2)c1 (stereo not drawn) [meclizine, 1-[(4-chlorophenyl)(phenyl)methyl]-4-(3-methylbenzyl)piperazine]
[1]
  affinity of ligand-bound CAR:RXR for SRC1 coactivator (in words): affinity for coactivator is less than CAR(TCPOBOP)
[2]; residues 228–245 (segment of β-sheet and H6)
  HDX kinetics versus unliganded CAR:RXR (in words): significantly protected to exchange
[2]; [12]
  HDX kinetics versus unliganded CAR:RXR (in words): significantly protected to exchange
[3]; 84 regions of RXR
  HDX kinetics of RXR versus unliganded CAR:RXR (in words): no significant differences in exchange kinetics in RXR
[4]
  agonist response (in words): mCAR agonist
[5]
  function on human CAR (in words): inverse agonist
[6]; ref Huang et al., 2004
  transactivation by murine CAR (in words): further enhanced

## CC[C@H](C)[C@H](NC(=O)[C@H](CCCCN)NC(=O)[C@H](Cc1c[nH]cn1)NC(=O)[C@@H](N)CCCNC(=N)N)C(=O)N[C@@H](CC(C)C)C(=O)N[C@@H](Cc1c[nH]cn1)C(=O)N[C@@H](CCCNC(=N)N)C(=O)N[C@@H](CC(C)C)C(=O)N[C@@H](CC(C)C)C(=O)N[C@@H](CCC(N)=O)C(=O)N[C@@H](CCC(=O)O)C(=O)NCC(=O)N[C@@H](CO)C(=O)O [SRC1 peptide]
[1]; [13]
  ΔG: -8.2 kcal/mol
  −TΔS: 1.7 kcal/mol
[1]; [14]
  n (one-site binding model): 0.95 ± 0.08
  ΔH: -9.9 ± 0.3 kcal/mol
[7]; (L343A)CAR:RXR, no ligand
  unfavorable entropy (TΔS) of SRC1 peptide binding (in words): appreciably higher unfavorable entropy (TΔS)
[7]; (L343A)CAR:RXR, no ligand, versus wild-type CAR
  affinity for SRC1 peptide (in words): lower than wild-type CAR
[7]; L343A (TCPOBOP)
  ΔG: -7.8 kcal/mol
  −TΔS: 3.7 kcal/mol
  n (one-site binding model): 0.92 ± 0.14
  ΔH: -11.5 ± 0.8 kcal/mol
[7]; L343A (no ligand)
  ΔG: -6.6 kcal/mol
  −TΔS: 4.0 kcal/mol
  n (one-site binding model): 1.0 ± 0.13
  ΔH: -10.6 ± 0.5 kcal/mol
[8]; (L343F)CAR:RXR, no ligand, versus wild-type complex
  affinity for coactivator and entropy (in words): significantly greater affinity for coactivator and lower unfavorable entropy compared to the wild-type complex
[8]; L343F (androstenol)
  ΔG: -7.3 kcal/mol
  −TΔS: 2.7 kcal/mol
  n (one-site binding model): 1.0 ± 0.04
  ΔH: -10.0 ± 0.2 kcal/mol
[8]; L343F (no ligand)
  ΔG: -8.2 kcal/mol
  −TΔS: 0.30 kcal/mol
  n (one-site binding model): 0.97 ± 0.05
  ΔH: -8.5 ± 0.2 kcal/mol

## C[C@]12CC[C@@H](O)C[C@@H]1CC[C@@H]1[C@@H]2CC[C@]2(C)C=CC[C@@H]12 [androstenol, 5α-androst-16-en-3α-ol]
[6]; androstane metabolites, ref Forman et al., 1998
  ligand function on murine CAR (in words): physiological inverse agonist ligands of murine CAR

## Clc1cnc(Oc2ccc(Oc3ncc(Cl)cc3Cl)cc2)c(Cl)c1 [TCPOBOP, 1,4-bis[2-(3,5-dichloropyridyloxy)]benzene]
[1]
  affinity of ligand-bound CAR:RXR for SRC1 coactivator (in words): higher affinity for coactivator than meclizine
[9]
  tryptophan quenching of CAR:(W282F)RXR (in words): strong dose-dependent increase in tryptophan quenching
[10]
  tryptophan fluorescence response of CAR:(W305F)RXR (in words): no significant response
[11]
  effect on 9c binding to CAR:RXR (in words): do not appear to significantly affect 9-cis-retinoic acid (9c) binding to CAR:RXR
[2]; differential HDX, TCPOBOP compared with meclizine
  overall impact on conformational dynamics of CAR (in words): broader and of greater magnitude than that of meclizine
[2]; residues 143–178 (helices H2′, H2″, parts of H3)
  HDX kinetics versus unliganded CAR:RXR (in words): significant protection from exchange
[2]; [12]
  HDX kinetics versus unliganded CAR:RXR (in words): most significant reductions in HDX behavior
[2]; residues 339–345, CAR(TCPOBOP):RXR compared with CAR(meclizine):RXR
  HDX exchange kinetics, residues 339–345 in CAR (in words): greater magnitude reduction in exchange kinetics
[3]; RXR residues 416–432 (helix H10)
  HDX kinetics of RXR versus unliganded CAR:RXR (in words): significant reduction in HDX kinetics
[4]
  agonist response (in words): stronger agonist response from CAR than meclizine
[6]; ref Tzameli et al., 2000
  transactivation by murine CAR (in words): further enhanced
